This is an account of results in ChEMBL document CHEMBL4152271, “Polypharmacological profile of 1,2-dihydro-2-oxo-pyridine-3-carboxamides in the endocannabinoid system” (Eur J Med Chem, 2018).

For assay [1], the target named is T1, Lysophosphatidylserine lipase ABHD12 (Homo sapiens, UniProt Q8N2K0).
T1 sequence (Q8N2K0 whole entry): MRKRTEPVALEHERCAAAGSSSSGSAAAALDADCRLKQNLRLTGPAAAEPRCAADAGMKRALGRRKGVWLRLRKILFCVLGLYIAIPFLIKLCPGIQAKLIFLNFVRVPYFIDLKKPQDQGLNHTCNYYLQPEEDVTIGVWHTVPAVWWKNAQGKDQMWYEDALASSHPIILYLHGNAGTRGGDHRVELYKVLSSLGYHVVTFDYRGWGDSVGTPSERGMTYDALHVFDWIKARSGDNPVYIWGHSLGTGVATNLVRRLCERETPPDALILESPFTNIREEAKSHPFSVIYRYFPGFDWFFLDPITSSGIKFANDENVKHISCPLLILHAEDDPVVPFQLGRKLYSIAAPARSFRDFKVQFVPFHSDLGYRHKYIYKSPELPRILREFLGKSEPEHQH
Put plainly: Inhibition of human ABHD12 expressed in HEK293 cells using 2-OG as substrate preincubated for 30 mins followed by substrate addition and measured after 5 mins by liquid scintillation spectroscopic method. It counts as cell-based. The method in brief:
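Homogenate (40 µg) of HEK293 cells stably transfected with hABHD6 or hABHD12, compound preincubated 30 min at 37 °C in […], 0.1% BSA, pH 7.6. DMSO vehicle; WWL70 10 µM or THL 20 µM as positive controls. 10 µM 2-OG added for 5 min at 37 °C, stopped with CHCl₃:MeOH. Aqueous phase counted; no-enzyme blanks and non-transfected HEK293 hydrolysis subtracted.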

The species entered for the next assay is Homo sapiens. The assay is described as follows: Selectivity ratio of Ki for human CB1 receptor to Ki for human CB2 receptor. The essentials:
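Membranes expressing hCB1 or hCB2 (stably transfected CHO) in 50 mM Tris-HCl, 2.5 mM EDTA, 5 mM MgCl₂, 0.5% fatty acid-free BSA, pH 7.4. Incubated with compound and 0.5 nM [³H]CP55,940 for 90 min at 30 °C. Nonspecific binding with 10 µM […]. GF/B filtration, radioactivity counted, Ki derived. Mean ± SD, at least 3 experiments in triplicate.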

In assay [2] the test system is U-937. The assay is described as follows: Cytotoxicity against human U937 cells assessed as decrease in cell viability at 0.6 to 40 uM after 48 hrs by MTT assay. It counts as functional, cell-based. The method in brief: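 U251MG (EMEM, 10% FBS) or U937 (RPMI 1640, 10% FBS) cells plated at 4x10³/well for 24h, then exposed to compounds (0–40 µM) for 48 h at 37°C. MTT reduction, formazan read at 595 nm. Viability as % of untreated control. Five independent experiments in triplicate, mean ± SD, ANOVA with Bonferroni.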

The next assay addresses Cannabinoid receptor 2 (Homo sapiens, UniProt P34972). Put plainly: Agonist activity at human CB2 receptor expressed in CHO cell membranes after 90 mins by [35S]GTPgammaS binding assay. It counts as functional. The method in brief: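 Membranes (5 µg) of hCB2-expressing cells in 50 mM Tris-HCl, 3 mM MgCl₂, 0.2 mM EDTA, 100 mM NaCl, 0.5% fatty acid-free BSA, pH 7.4, with 10 µM GDP and 0.1 nM [³⁵S]GTPγS. Kept on ice, started by vehicle or compound, 90 min at 30 °C. Nonspecific binding with 10 µM GTPγS. Filtered on GF/B, radioactivity counted. At least three experiments in triplicate, mean ± SD.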
On the technique in general: GTPγS is a poorly hydrolysed GTP analogue; its binding reports G protein activation.

Assay [3] has as its system U-937. Put plainly: Inhibition of [ethanolamine-1-3H]AEA/unlabeled AEA uptake in human U937 cells preincubated for 15 mins followed by [ethanolamine-1-3H]AEA/unlabeled AEA addition and measured after 15 mins by scintillation counting method. It counts as functional, cell-based. The essentials:
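Intact U937 cells (0.5x10⁶ per sample) in RPMI, preincubated with compound for 15 min at 37 °C. Then 1 nM [ethanolamine-1-³H]AEA plus unlabeled AEA (final 100 nM) added for 15 min. Stopped by rapid filtration and ice-cold PBS/1% BSA washes, radioactivity counted. At least three experiments in triplicate, mean ± SD.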

SMILES strings stand for the structures. Calls of active or inactive are those of the source. The calls are words filed in the database; no cut-off is given here. A value given as a limit tells only on which side of the number the result lay.

Cannabinoid receptor 2, sequence (P34972 whole entry): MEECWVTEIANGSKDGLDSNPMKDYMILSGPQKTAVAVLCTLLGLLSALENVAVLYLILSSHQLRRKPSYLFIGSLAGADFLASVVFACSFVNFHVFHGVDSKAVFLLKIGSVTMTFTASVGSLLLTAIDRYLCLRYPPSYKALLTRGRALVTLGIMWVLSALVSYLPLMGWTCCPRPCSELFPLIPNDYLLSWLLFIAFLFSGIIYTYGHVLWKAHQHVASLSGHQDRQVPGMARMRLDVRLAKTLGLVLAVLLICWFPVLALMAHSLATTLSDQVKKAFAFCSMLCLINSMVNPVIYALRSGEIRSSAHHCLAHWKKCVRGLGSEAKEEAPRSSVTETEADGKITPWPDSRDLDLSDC

Take `Cc1c(Br)cn(Cc2ccc(F)cc2)c(=O)c1C(=O)NC1CCCCCC1`: the 50% inhibitory concentration (IC50) (in general, the concentration at which inhibition is half-maximal) in assay [1] amounted to 2100 nM; with U-937 [3], 930 nM. In addition, the Ratio Ki in the assay filed under Homo sapiens was 0.65. For the same molecule, in the assay on U-937 [2], the result was Active. Also, the midpoint of the response on Cannabinoid receptor 2, the EC50, lay at 1.1 nM.
In the case of `COc1ccc(-c2cn(Cc3ccc(F)cc3)c(=O)c(C(=O)NC3CCCCCC3)c2C)cc1`, the IC50 in assay [1] is more than 10000 nM; in the assay with U-937 [3], 280 nM. Further, the Ratio Ki in the assay listed under Homo sapiens is 2 to 54. For the same molecule, the result in the assay on U-937 [2] was Active.
On to `Cc1c(Br)cnc(OCc2ccc(F)cc2)c1C(=O)NC1CCCCCC1`, for which the results for the IC50 (in assay [1]; in the assay with U-937 [3]) were more than 10000 nM and 620 nM, respectively. In addition, in the assay listed under Homo sapiens, the Ratio Ki was 0.18. Also, the outcome with U-937 [2] was Active. For the same molecule, the EC50 (as a rule, the concentration needed to bring the measured effect to its halfway point) at Cannabinoid receptor 2 is 687 nM.
